# ChEMBL document CHEMBL5532647, “Design, synthesis, ADME and biological evaluation of benzylpiperidine and benzylpiperazine derivatives as novel reversible monoacylglycerol lipase (MAGL) inhibitors” (Eur J Med Chem, 2024)
# The source made the active and inactive calls. No cut-off for these calls is given here.
# Columns and labels:
# [1] = molecular target: T1, Fatty-acid amide hydrolase 1 (Homo sapiens) (UniProt O00519); assay: Inhibition of FAAH in human U-937 cells at 10 uM preincubated with compound for 15 mins followed by 2-OG addition and measured after 15 mins by scintillation liquid counter analysis; type: cell-based; settings: time 30.0 min
# T1 sequence (whole entry): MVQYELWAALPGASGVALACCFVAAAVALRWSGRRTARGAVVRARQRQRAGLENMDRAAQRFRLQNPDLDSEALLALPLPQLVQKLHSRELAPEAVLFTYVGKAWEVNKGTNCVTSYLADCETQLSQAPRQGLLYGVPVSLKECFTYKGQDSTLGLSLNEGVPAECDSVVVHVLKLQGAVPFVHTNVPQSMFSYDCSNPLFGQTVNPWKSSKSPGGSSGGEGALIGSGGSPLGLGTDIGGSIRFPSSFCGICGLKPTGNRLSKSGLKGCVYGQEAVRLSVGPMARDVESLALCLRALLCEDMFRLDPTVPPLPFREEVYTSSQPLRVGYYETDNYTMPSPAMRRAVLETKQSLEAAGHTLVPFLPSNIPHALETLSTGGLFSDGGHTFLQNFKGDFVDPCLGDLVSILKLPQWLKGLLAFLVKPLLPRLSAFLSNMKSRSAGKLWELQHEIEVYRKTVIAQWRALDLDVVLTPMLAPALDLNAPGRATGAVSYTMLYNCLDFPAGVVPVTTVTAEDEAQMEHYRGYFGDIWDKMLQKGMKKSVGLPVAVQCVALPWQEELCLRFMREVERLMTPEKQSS
# [2] = molecular target: T2, Monoacylglycerol lipase ABHD6 (Homo sapiens) (UniProt Q9BV23); assay: Inhibition of human ABHD6 transfected in HEK293 cells at 10 uM preincubated with compound for 30 mins followed by 2-OG addition and measured after 5 mins by liquid scintillation spectroscopy; type: cell-based; settings: time 35.0 min
# T2 sequence (whole entry): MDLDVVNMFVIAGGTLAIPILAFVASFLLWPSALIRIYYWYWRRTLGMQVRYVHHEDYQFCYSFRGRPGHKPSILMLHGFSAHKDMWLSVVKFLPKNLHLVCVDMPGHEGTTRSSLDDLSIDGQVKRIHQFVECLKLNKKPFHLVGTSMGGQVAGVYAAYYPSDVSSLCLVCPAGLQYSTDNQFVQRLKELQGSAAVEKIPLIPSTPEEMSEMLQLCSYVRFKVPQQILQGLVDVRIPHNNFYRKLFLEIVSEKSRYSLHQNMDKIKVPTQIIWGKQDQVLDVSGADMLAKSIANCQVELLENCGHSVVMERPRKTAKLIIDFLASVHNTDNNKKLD
# Procedure, shortened: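 Homogenates (40 μg) of HEK293 cells stably transfected with hABHD6 or hABHD12. Compound 10 μM preincubated 30 min at 37 °C, 500 rpm, in Tris/EDTA buffer with 0.1% fatty acid-free BSA, pH 7.6. Controls: WWL70 10 μM or THL 20 μM; DMSO vehicle. 2-OG 10 μM added for 5 min at 37 °C. Stopped with ice-cold CHCl3:MeOH; aqueous phase counted. No-enzyme blanks used; non-transfected HEK293 hydrolysis subtracted.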
# [3] = molecular target: T3, Lysophosphatidylserine lipase ABHD12 (Mus musculus) (UniProt Q99LR1); assay: Inhibition of mouse brain ABHD12 at 10 uM incubated with compound for 25 mins by TAMRA-FP probe based SDS-PAGE analysis; type: tissue-based
# T3 sequence (whole entry): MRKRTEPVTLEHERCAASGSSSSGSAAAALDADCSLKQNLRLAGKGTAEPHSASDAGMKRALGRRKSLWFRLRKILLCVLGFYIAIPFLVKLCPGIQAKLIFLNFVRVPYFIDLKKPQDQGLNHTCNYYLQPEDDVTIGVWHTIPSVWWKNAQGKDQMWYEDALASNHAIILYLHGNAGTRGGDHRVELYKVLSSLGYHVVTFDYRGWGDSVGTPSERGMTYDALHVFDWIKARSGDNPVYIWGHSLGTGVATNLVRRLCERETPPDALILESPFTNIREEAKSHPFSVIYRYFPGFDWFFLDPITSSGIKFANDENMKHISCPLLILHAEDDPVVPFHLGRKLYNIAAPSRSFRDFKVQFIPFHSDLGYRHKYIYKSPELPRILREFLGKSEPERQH
# Procedure, shortened: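 Mouse brain membranes (2 mg/mL final, in PBS) preincubated 25 min at 25 °C with test compound (10 μM final) or DMSO vehicle. Controls: JZL-184, URB597 4 μM, WWL70 10 μM, THL, MAFP 5 μM. TAMRA-FP 125 nM final added for 5 min at 25 °C. Reaction stopped with Laemmli buffer, 3 min at 25 °C then 10 min at 90 °C. Separation by 10% SDS-PAGE, fluorescence scanning, three independent experiments.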
# [4] = molecular target: Cannabinoid receptor 1 (Homo sapiens) (UniProt P21554); assay: Displacement of [3H]CP55940 from human CB1 receptor at 10 uM incubated for 90 mins
# Cannabinoid receptor 1 (Homo sapiens), sequence (P21554 whole entry): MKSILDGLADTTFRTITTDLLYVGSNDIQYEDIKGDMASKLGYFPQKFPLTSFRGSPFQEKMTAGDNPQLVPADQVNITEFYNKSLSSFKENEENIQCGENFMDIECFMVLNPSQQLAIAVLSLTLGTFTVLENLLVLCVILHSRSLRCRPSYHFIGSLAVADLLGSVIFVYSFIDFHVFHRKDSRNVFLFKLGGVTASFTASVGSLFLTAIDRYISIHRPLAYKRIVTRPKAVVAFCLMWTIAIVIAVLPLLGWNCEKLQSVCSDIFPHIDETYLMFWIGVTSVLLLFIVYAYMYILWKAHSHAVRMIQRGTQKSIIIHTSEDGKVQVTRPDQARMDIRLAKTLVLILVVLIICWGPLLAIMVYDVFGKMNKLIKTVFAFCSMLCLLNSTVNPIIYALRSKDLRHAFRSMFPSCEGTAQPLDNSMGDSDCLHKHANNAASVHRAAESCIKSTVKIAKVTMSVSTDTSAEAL
# Procedure, shortened: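 Membranes expressing hCB1 or hCB2 in 50 mM Tris-HCl buffer, pH 7.4, with 2.5 mM EDTA, 5 mM MgCl2 and 0.5% fatty acid-free BSA. Incubated with compound (10 μM screening) or vehicle plus 0.5 nM [3H]CP55,940 for 90 min at 30 °C. Non-specific binding defined with 10 μM […]. GF/B filtration, ice-cold buffer washes, radioactivity counted. Two independent experiments in triplicate.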
# Monoglyceride lipase = molecular target: T4, Monoglyceride lipase (Homo sapiens, UniProt Q99685); assay: Inhibition of human recombinant MAGL using 4-nitrophenylacetate as substrate incubated for 30 mins by microplate reader analysis
# T4 sequence (Q99685 whole entry): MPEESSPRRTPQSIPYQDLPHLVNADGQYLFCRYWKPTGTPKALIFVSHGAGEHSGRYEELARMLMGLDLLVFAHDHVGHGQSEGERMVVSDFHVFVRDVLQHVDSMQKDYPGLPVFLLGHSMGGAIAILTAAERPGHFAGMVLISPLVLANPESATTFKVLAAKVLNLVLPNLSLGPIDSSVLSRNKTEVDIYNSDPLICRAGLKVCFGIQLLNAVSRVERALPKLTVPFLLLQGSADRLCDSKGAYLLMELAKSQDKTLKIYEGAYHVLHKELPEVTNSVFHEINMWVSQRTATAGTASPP
# [5] = molecular target: T5, Monoglyceride lipase (Homo sapiens) (UniProt Q99685); assay: Reversible inhibition of human recombinant MAGL using 4-nitrophenylacetate as substrate incubated for 15 mins in presence of DTT by microplate reader analysis
# T5 sequence (whole entry): T4 sequence (Q99685 whole entry)
# Procedure, shortened: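 Human recombinant MAGL (11 ng/well) in 10 mM Tris, pH 7.2, with 1 mM EDTA and 0.1 mg/mL BSA, at room temperature. Compound plus 4-NPA incubated 15 min with 10 μM DTT before enzyme addition. Compound final 320–0.02 nM. Absorbance at 405 nm after 30 min, blank-subtracted. IC50 from sigmoidal dose–response fit.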
Structure (SMILES),inhibition [1],inhibition [2],inhibition [3],Activity [4],IC50 (Monoglyceride lipase) [nM],inhibition [5]
O=C(c1cc(O)ccc1F)N1CCC(Cc2cccc(Sc3cc(C(F)(F)F)ccn3)c2)CC1,inactive,inactive,inactive,inactive,1.3,inactive
O=C(c1cc(O)ccc1F)N1CCN(Cc2cccc(Sc3cc(C(F)(F)F)ccn3)c2)CC1,inactive,inactive,inactive,inactive,5.2,inactive
O=C(c1cccc(O)c1)N1CCC(Cc2ccc(F)c(Sc3cc(C(F)(F)F)ccn3)c2)CC1,inactive,inactive,inactive,inactive,2.7,inactive
O=C(c1cccc(O)c1)N1CCC(Cc2cccc(Sc3cc(C(F)(F)F)ccn3)c2)CC1,inactive,inactive,inactive,inactive,2.5,inactive
